Published values collected from several papers.
Each line is one published result; the experiments were not run side by side.
Target: Mitogen-activated protein kinase kinase kinase 9 (MAP3K9, Homo sapiens, UniProt P80192)

O=C(O)[C@H]1[C@H](Cn2nnc3ccccc3c2=O)CC[C@@H]1C(=O)c1ccc(OCCC2CCOCC2)cc1
remaining binding (cell-free assay; competition with immobilised ligand; 1 µM): 81%

NS(=O)(=O)c1ccc(CNc2nc(Nc3cccc(CN4CCOCC4)c3)ncc2C2CC2)cc1
remaining activity (enzyme activity; inhibitor; radiometric; 1 µM): 72%

Oc1cccc(-c2nc(N3CCOCC3)c3oc4ncccc4c3n2)c1
remaining signal (cell-free assay; 0.5 µM): 103%

COc1cc(/C=C/C(=O)CC(=O)/C=C/c2ccc(O)c(OC)c2)ccc1O
activity vs control (enzyme activity; inhibitor; 1 µM): 14%

Cc1nn(CC(F)(F)F)cc1Nc1ncc(C2CC2)c(NCCCNC(=O)C2CCC2)n1
remaining activity (enzyme activity; inhibitor; radiometric; 1 µM): 78%

C[C@H](c1ccnc(Nc2nc3ccc(-c4cc(N(C)C)ncn4)cc3[nH]2)c1)N1CCN(C(=O)CC(F)(F)F)CC1
remaining binding (cell-free assay; competition with immobilised ligand; 0.1 µM): 100%

Brc1cnc(Nc2cccc(CN3CCOCC3)c2)nc1NCCc1c[nH]cn1
remaining activity (enzyme activity; inhibitor; radiometric; 1 µM): -1%

Cc1ccc(Nc2nccc(N(C)c3ccc4c(C)n(C)nc4c3)n2)cc1S(N)(=O)=O
inhibition (enzyme activity; inhibitor; 0.3 µM): 88%

c1cc(CN2CCOCC2)cc(Nc2ncc(C3CC3)c(NCCc3c[nH]cn3)n2)c1
remaining activity (enzyme activity; inhibitor; radiometric; 1 µM): 7%

Cc1cc(NC(=O)c2cccc3cc(-c4cccc5[nH]nc(N)c45)ccc23)ccc1F
activity vs control (enzyme activity; inhibitor; 0.1 µM): 96%

C=CC(=O)Nc1cc(Nc2nccc(Nc3cc(Cl)c(F)cc3C(C)(C)O)n2)c(OC)cc1N1CC[C@@H](N(C)C)C1
inhibition (enzyme activity; inhibitor; 1 µM): 33%

CCCOc1ccc([C@@H]2[C@@H](C(=O)O)[C@H](c3ccc4c(c3)OCO4)CN2CC(=O)Nc2c(CC)cccc2CC)cc1
remaining binding (cell-free assay; competition with immobilised ligand; 1 µM): 93%

COc1cc2ncnc(Nc3ccc(Oc4ccccc4)cc3C)c2cc1OC
inhibition (enzyme activity; inhibitor; 1 µM): 9%

CNC(=O)Nc1ccc2c(c1)[C@@]1(CC2)OC(=O)N(CC(=O)N(Cc2ccc(F)cc2)[C@@H](C)C(F)(F)F)C1=O
remaining binding (cell-free assay; competition with immobilised ligand; 1 µM): 100%

COc1cc2c(Nc3ccc(Br)cc3F)ncnc2cc1OCC1CCN(C)CC1
remaining signal (cell-free assay; 0.5 µM): 96.1%

O=C(Nc1cccc(Nc2ncc(Br)c(NCCc3cnc[nH]3)n2)c1)N1CCCC1
remaining activity (enzyme activity; inhibitor; radiometric; 1 µM): 5%

O=C(O)c1cc(-c2ccc(C3CCNCC3)cc2)c2ccc(-c3ccc(C(F)(F)F)cc3)cc2c1
remaining binding (cell-free assay; competition with immobilised ligand; 1 µM): 100%

CNC(=O)c1cc(Oc2ccc(NC(=O)Nc3ccc(Cl)c(C(F)(F)F)c3)cc2)ccn1
inhibition (enzyme activity; inhibitor; 0.3 µM): -6%

COc1cccc2c(NCc3ccccc3)nc(-n3c(N)nc4ccccc43)nc12
inhibition (target engagement in cells; inhibitor; chemoproteomics; 20 mM): 11.3%

COc1cc(Nc2cnc(C#N)c(O[C@H](C)CN(C)C)n2)ncc1-c1cnn(C)c1
remaining activity (enzyme activity; inhibitor; radiometric; 1 µM): 92%

Cc1c[nH]c2nccc(Oc3c(F)cc(Nc4cc(Cl)nc(N)n4)cc3F)c12
remaining binding (cell-free assay; competition with immobilised ligand; 0.1 µM): 89%

NS(=O)(=O)c1ccc(CNc2ccnc(Nc3cccc(NC(=O)N4CCCC4)c3)n2)cc1
remaining activity (enzyme activity; inhibitor; radiometric; 1 µM): 86%

O=C(Nc1cnn(-c2csc(C(=O)NC3COC3)c2)c1)Nc1ccccc1Cl
remaining activity (enzyme activity; inhibitor; 5 µM): 95.1%

O=C(NCCCNc1nc(Nc2cccc(NC(=O)N3CCCC3)c2)ncc1I)c1cccs1
remaining activity (enzyme activity; inhibitor; radiometric; 1 µM): 4%

CO[C@H]1CC[C@H](CNc2ccc(S(=O)(=O)NC(=O)c3ccc(N4CCN(CC5=C(c6ccc(Cl)cc6)CC(C)(C)CC5)CC4)cc3Oc3cnc4[nH]ccc4c3)cc2[N+](=O)[O-])CC1
remaining binding (cell-free assay; competition with immobilised ligand; 1 µM): 84%

Nc1ncnc2occ(-c3ccc(NC(=O)Nc4cc(C(F)(F)F)ccc4F)cc3)c12
remaining signal (cell-free assay; inhibitor; 20 µM): 2%

N#CCCc1ccc2c(c1)-c1[nH]c3ccc([N+](=O)[O-])cc3c1CC(=O)N2
remaining signal (cell-free assay; 0.5 µM): 18.2%

CCC(=O)N[C@H]1CC[C@@H](C(=O)N(C)c2ccc(-c3nc4ccccc4o3)cc2)C1
remaining binding (cell-free assay; competition with immobilised ligand; 1 µM): 100%

c1cc(CN2CCOCC2)cc(Nc2nccc(NCCc3cnc[nH]3)n2)c1
remaining activity (enzyme activity; inhibitor; radiometric; 1 µM): 73%
